Reference: the M2OR odorant receptor database

Tests used:
Settings in all cases: stereoisomer not certain
[1] = target: T1, UniProt Q8VFP5
T1 sequence (whole entry): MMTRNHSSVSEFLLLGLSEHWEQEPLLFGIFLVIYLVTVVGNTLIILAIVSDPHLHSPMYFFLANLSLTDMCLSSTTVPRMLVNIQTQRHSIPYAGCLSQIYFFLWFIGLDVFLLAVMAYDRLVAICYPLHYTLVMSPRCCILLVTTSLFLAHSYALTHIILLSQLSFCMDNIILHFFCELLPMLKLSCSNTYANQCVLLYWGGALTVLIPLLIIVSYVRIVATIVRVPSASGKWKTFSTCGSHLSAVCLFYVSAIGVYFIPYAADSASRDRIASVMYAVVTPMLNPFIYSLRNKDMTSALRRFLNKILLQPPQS
How it was run: (§1)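 Each receptor–molecule pair is labelled responsive or non-responsive (inactive) according to whether the original authors judged the measured signal statistically different from baseline. The data were taken from the main text and supplementary material of published papers and checked for typos and inconsistencies. Assay methods differed by source, with transient luciferase assays in mammalian cell lines being common.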

[2] = target: T2, UniProt Q8VG01
T2 sequence (whole entry): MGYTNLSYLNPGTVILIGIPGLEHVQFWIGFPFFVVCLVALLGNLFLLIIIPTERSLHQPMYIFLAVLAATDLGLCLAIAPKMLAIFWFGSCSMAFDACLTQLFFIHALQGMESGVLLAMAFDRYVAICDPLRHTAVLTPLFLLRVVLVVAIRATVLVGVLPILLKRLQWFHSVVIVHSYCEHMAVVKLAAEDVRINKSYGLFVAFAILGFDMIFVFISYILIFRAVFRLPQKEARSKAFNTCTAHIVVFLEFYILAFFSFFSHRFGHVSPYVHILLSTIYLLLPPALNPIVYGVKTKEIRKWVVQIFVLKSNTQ
How it was run: as §1

[3] = target: T3, UniProt Q8VG27
T3 sequence (whole entry): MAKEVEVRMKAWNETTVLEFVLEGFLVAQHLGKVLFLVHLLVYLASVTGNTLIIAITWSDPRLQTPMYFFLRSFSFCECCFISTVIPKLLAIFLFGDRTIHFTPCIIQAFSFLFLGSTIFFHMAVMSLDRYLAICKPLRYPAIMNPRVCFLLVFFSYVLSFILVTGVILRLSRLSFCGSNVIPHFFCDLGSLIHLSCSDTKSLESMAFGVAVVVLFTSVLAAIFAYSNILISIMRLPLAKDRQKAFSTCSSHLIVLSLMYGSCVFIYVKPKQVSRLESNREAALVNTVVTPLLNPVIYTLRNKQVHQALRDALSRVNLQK
How it was run: as §1

[4] = target: T4, UniProt Q8VG53
T4 sequence (whole entry): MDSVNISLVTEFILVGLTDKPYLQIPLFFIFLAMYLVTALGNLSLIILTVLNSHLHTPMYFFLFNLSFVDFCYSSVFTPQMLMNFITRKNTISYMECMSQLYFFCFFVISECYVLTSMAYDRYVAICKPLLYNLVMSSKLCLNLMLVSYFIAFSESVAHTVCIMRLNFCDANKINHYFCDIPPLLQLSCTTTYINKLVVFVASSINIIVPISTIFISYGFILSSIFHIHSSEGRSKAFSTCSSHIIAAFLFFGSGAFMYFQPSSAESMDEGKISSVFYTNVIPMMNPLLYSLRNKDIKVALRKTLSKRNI
How it was run: as §1

[5] = target: T5, UniProt Q8VG64
T5 sequence (whole entry): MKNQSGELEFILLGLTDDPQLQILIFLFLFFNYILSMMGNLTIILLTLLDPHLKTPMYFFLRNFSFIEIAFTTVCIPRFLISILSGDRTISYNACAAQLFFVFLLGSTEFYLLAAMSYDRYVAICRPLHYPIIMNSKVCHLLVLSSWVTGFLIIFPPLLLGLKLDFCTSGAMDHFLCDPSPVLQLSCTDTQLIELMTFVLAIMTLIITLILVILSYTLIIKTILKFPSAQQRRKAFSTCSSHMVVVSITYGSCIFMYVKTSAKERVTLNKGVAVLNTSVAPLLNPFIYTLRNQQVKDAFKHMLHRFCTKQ
How it was run: as §1

[6] = target: T6, UniProt Q8VGB9
T6 sequence (whole entry): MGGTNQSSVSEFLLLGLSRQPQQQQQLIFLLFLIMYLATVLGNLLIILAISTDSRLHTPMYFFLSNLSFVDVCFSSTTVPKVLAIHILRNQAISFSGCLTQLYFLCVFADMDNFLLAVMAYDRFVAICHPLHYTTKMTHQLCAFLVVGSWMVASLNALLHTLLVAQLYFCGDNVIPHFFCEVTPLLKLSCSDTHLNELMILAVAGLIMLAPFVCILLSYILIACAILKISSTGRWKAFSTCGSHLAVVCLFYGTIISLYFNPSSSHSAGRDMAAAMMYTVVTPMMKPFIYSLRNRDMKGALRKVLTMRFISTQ
How it was run: as §1

[7] = target: T7, UniProt Q8VFZ6
T7 sequence (whole entry): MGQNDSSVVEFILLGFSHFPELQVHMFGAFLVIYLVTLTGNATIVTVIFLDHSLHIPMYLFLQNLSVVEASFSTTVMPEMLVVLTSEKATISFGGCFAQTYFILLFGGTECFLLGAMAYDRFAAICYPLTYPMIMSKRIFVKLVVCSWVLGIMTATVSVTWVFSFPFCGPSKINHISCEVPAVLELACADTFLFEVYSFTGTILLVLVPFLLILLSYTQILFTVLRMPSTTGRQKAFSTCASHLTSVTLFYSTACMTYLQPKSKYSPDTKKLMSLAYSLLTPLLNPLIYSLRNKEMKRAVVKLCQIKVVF
How it was run: as §1

[8] = target: T8, UniProt Q8VG22
T8 sequence (whole entry): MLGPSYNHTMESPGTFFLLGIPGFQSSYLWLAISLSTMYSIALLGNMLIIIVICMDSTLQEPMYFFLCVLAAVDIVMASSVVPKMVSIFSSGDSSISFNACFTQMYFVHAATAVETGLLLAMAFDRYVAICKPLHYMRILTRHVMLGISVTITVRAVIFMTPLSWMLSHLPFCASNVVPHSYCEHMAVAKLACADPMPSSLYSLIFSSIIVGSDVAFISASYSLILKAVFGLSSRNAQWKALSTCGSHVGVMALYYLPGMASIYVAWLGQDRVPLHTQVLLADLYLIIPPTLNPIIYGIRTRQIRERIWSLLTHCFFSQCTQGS
How it was run: as §1

[9] = target: UniProt Q8VG28
UniProt Q8VG28, sequence (Q8VG28 as listed by the source): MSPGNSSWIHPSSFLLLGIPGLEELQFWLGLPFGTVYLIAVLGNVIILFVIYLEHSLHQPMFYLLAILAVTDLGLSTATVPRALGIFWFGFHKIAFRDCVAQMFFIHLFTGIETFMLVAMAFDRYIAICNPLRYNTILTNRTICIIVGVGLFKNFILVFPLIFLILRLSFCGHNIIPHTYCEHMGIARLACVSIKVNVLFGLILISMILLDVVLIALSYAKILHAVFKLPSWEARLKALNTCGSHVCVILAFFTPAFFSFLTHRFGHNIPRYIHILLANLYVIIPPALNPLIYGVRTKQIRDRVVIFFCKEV
How it was run: as §1

[10] = target: T9, UniProt Q8VG49
T9 sequence (whole entry): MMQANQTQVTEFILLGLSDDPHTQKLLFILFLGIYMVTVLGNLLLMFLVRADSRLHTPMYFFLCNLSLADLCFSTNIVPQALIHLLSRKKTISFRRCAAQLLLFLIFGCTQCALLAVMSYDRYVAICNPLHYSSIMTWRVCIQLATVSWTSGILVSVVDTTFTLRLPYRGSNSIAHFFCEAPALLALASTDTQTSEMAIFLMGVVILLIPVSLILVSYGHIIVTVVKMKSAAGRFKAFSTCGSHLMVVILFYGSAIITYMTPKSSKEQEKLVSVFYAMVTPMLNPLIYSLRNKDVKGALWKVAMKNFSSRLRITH
How it was run: as §1

[11] = target: T10, UniProt Q8VG77
T10 sequence (whole entry): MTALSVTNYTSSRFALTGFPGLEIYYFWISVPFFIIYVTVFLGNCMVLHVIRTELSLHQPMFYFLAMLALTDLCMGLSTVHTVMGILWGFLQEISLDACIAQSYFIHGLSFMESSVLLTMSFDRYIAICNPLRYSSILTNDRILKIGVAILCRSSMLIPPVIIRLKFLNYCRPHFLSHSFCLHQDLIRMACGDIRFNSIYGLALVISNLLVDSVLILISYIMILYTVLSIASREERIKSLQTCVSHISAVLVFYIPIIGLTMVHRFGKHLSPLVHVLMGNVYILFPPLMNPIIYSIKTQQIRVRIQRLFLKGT
How it was run: as §1

[12] = target: T11, UniProt Q8VG96
T11 sequence (whole entry): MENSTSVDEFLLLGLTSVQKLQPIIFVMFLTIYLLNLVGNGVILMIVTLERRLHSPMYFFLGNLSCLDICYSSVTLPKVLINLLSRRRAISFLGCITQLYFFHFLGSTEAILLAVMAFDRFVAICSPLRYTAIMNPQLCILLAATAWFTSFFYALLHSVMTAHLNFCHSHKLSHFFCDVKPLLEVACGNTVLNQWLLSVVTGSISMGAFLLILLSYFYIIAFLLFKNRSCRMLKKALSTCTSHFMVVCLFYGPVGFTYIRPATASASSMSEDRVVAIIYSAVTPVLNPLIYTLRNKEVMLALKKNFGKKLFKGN
How it was run: as §1

[13] = target: UniProt Q8VG26
UniProt Q8VG26, sequence (Q8VG26 as listed by the source): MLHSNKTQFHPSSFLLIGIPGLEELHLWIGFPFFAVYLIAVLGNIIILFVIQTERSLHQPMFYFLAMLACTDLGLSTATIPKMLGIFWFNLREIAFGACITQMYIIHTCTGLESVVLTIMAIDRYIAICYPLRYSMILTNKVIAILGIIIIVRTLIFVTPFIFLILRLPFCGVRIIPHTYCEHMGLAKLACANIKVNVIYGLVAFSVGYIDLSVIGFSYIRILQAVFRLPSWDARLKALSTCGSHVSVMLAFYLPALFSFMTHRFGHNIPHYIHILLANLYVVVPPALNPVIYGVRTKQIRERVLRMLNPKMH
How it was run: as §1

[14] = target: UniProt Q8VFQ6
UniProt Q8VFQ6, sequence (Q8VFQ6 as listed by the source): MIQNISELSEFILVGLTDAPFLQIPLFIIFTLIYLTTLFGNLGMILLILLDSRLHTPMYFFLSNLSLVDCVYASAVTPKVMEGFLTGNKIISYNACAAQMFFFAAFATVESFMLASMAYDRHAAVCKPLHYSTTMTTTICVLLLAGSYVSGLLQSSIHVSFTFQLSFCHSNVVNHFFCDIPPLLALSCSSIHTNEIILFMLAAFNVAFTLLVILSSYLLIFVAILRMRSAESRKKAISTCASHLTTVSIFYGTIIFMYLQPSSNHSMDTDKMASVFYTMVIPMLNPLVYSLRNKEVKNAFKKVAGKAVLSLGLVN
How it was run: as §1

Measured: odorant receptor agonist call;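 further: active if original authors judged signal statistically different from baseline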

O=C(O)CCCCCCCCC(=O)O
inactive: [1] | [2] | [3] | [4] | [5] | [6]

CC=C(C)C=O
inactive: [1] | [2] | [3] | [4] | [5] | [6]

CCCO
inactive: [1] | [2] | [3] | [4] | [5] | [6]

CC(C)=C1CCC(C)CC1=O (stereo not given)
inactive: [1] | [2] | [3] | [4] | [5] | [6]

O=C(OCc1ccccc1)c1ccccc1O
inactive: [1] | [2] | [3] | [4] | [5] | [6]

C=C(CC)CCCC(C)(C)O
inactive: [1] | [2] | [3] | [4] | [5] | [6]

CCCCCCCCC=CC=O
inactive: [1] | [2] | [3] | [4] | [5] | [6]

CSSSC
inactive: [1] | [2] | [3] | [4] | [5] | [6]

CCOC(=O)CC(C)C
inactive: [1] | [2] | [3] | [4] | [5] | [6]

CCC=CCCC=CC=O
inactive: [1] | [2] | [3] | [4] | [5] | [6]

CCCCCCCCCC=CC=O
inactive: [1] | [2] | [3] | [4] | [5] | [6]

OCC=Cc1ccccc1
inactive: [1] | [2] | [3] | [4] | [5] | [6]

C=C(C)C1CCC2(C)OC2C1 (stereo not given)
inactive: [1] | [2] | [3] | [4] | [5] | [6]

CCCC=O
inactive: [1] | [2] | [3] | [4] | [5] | [6]

CC(=O)OC1(C)CCC23CC1C(C)(C)C2CCC3C (stereo not given)
inactive: [1] | [2] | [3] | [4] | [5] | [6]

COc1ccccc1
inactive: [1] | [2] | [3] | [4] | [5] | [6]

C=C1C2CCC(C2)C1(C)C (stereo not given)
inactive: [1] | [2] | [3] | [4] | [5] | [6]

CCSSCC
inactive: [1] | [2] | [3] | [4] | [5] | [6]

CCc1ncc(C)nc1CC
inactive: [1] | [2] | [3] | [4] | [5] | [6]

CC=Cc1ccc(OC)cc1
inactive: [1] | [2] | [3] | [4] | [5] | [6]

CCc1nccnc1CC
inactive: [1] | [2] | [3] | [4] | [5] | [6]

CCCC(C)C(=O)OCC (stereo not given)
inactive: [1] | [2] | [3] | [4] | [5] | [6]

C=CC(=C)CCC=C(C)CCC=C(C)C
inactive: [1] | [2] | [3] | [4] | [5] | [6]

CCSCC
inactive: [1] | [2] | [3] | [4] | [5] | [6]

CCCCCO
active: [8]
inactive: [7] | [2] | [9] | [10] | [11] | [12]

CCCCCCC(C=O)=Cc1ccccc1
inactive: [1] | [2] | [3] | [4] | [5] | [6]

CC(C)CCN
inactive: [1] | [2] | [3] | [4] | [5] | [6]

CCOC(=O)C(C)CC (stereo not given)
inactive: [1] | [2] | [3] | [4] | [5] | [6]

O=C(O)CCCCCC(=O)O
inactive: [9]

O=C(O)CCCCBr
inactive: [9]

CC1CCC(C(C)C)C(=O)C1 (stereo not given)
inactive: [1] | [2] | [3] | [4] | [5] | [6]

O=C(O)C1CCC1
inactive: [1] | [2] | [3] | [4] | [5] | [6]

CCCCOC(=O)CCC
inactive: [13] | [9]

c1ccc2ncccc2c1
inactive: [1] | [2] | [3] | [4] | [5] | [6]

O=c1ccc2ccccc2o1
inactive: [14] | [7] | [2] | [10] | [11]
active: [8] | [12]

CCCCCC(C)O (stereo not given)
inactive: [1] | [2] | [3] | [4] | [5] | [6]

CCCCOC(=O)C(C)OC(=O)CCC (stereo not given)
inactive: [7] | [2] | [8] | [10] | [11] | [12]

COc1nccnc1C(C)C
inactive: [1] | [2] | [3] | [4] | [5] | [6]

CCCCCC=CCCC=O
inactive: [1] | [2] | [3] | [4] | [5] | [6]

CCCCCCC(=O)[O-].[H+]
active: [2]
inactive: [7] | [8] | [13] | [9] | [10] | [11] | [12]
